Measured values reported in article PMC8163515 (Bioorganic chemistry, 2020).
Values after ≈ are worked out from the molar mass of the structure shown. “Also recorded” adds a separate entry of the source.

Legend:
Water solubility = type: physicochemical
human recombinant ATX [1] = biological target: T1, human recombinant ATX (Homo sapiens, UniProt Q13822); assay: ATX inhibition, hydrolysis of nucleotide substrate pNP-TMP; type: biochemical; settings: 1 mM pNP-TMP, 4 nM human rATX
Method in brief: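 Purified FLAG-tagged human ATX from the Sf9 baculovirus system was run with nucleotide substrate pNP-TMP in triplicate wells. Absorbance at 405 nm read every 2 min for 1 h; triplicate means recorded and percent activity derived from the 1 h point.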

human recombinant ATX [2] = biological target: T1, human recombinant ATX; assay: ATX inhibition, hydrolysis of FRET substrate FS-3; type: biochemical; settings: for Mechanism: FS-3 0 to 10 μM, inhibitor at 0, 0.5 × IC50 or 2 × IC50
Method in brief: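 Human ATX, C-terminal FLAG-tagged, expressed in Sf9 cells by baculovirus and purified on anti-FLAG beads. Fluorescence (485/528 nm) read every 2 min for 1 h. Percent activity taken at 1 h; IC50 (±SD) interpolated from a variable-slope Hill fit.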

LPAR1 = LPAR1 (Homo sapiens, UniProt Q92633); assay: LPA1 receptor antagonism, calcium mobilization in LPA1 RH7777 cells; type: cell-based; settings: for LPAR1 inhibitory activity: result in words
Method in brief: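 Stably LPA1-overexpressing rat hepatoma RH7777 cells, kept in DMEM, 10% FBS, 2 mM L-glutamine, 250 μg/mL G418, 37 °C, 5% CO2. Plated at 5 × 10^4 cells/well on poly-L-lysine overnight, serum-deprived 4 h in Krebs buffer (pH 7.4), loaded 30 min with 4.5 μg/mL Fura-2AM. Compound dose range tested with and without LPA 18:1 at its EC50 concentration. Fluorescence 340/510 and 380/510 nm every 3.42 s for 70 s. Triplicate mean ratios normalized to LPA Emax; IC50 from variable-slope fit.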

log P = type: physicochemical
[3] = Experimental pIC50, -log IC50, ATX enzyme inhibition
[4] = IC50 (nM ± SD) vs FS-3, 1 μM FS-3, 4 nM human rATX, 1 h
[5] = IC50 (nM) ATX enzyme, QSAR data set, compounds of this study

Chain of LPAR1 (Q92633 whole entry, species assumed): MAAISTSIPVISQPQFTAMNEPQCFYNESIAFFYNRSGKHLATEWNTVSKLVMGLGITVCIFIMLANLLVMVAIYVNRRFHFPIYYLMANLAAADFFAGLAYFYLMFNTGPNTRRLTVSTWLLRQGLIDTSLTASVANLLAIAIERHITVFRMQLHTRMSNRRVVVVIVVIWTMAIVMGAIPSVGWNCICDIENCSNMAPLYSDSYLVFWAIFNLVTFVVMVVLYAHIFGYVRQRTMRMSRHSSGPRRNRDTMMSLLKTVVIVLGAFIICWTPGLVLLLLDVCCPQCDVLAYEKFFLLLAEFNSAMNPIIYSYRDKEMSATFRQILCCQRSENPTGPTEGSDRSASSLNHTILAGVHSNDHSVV

| solubility (Water solubility) [µg/mL] | pNP-TMP inhibition (human recombinant ATX [1]) | IC50 (human recombinant ATX [2]; [3]) [nM] | IC50 (human recombinant ATX [2]; [4]) [nM] | IC50 (human recombinant ATX [2]; [5]) [nM] | IC50 (LPAR1) [nM] | logP (log P) | Mechanism (human recombinant ATX [2]) | SMILES | LPAR1 inhibitory activity (LPAR1) |
| --- | --- | --- | --- | --- | --- | --- | --- | --- | --- |
| > 100 | none | > 1000 | > 1000 | ≥ 1000 | > 1000 | 2.44 | – | O=C(Nc1cc(F)c(F)c(F)c1)c1cc(C(C(=O)O)N2CCOCC2)ccc1F (stereo not drawn) [Compound 15, 2-(4-fluoro-3-((3,4,5-trifluorophenyl)-carbamoyl)-phenyl)-2-morpholinoacetic acid] | – |
| > 100 | none | – | 220 ± 14.7 | – | – | 3.2 | Competitive | CS(=O)(=O)N(c1cc(C(=O)Nc2cc(F)c(F)c(F)c2)c(Cl)cc1Cl)C1CCOCC1 [Compound 10, 2,4-dichloro-5-(N-(tetrahydro-2H-pyran-4-yl)-methylsulfonamido)-N-(3,4,5-trifluorophenyl)-benzamide] | neither compound 10 nor compound 11 showed any LPAR1 inhibitory activity; also recorded: no LPAR1 inhibitory activity |
| 50 (≈ 127 µM) | none | – | > 1000 | ≥ 1000 | > 1000 | 2.91 | – | N#CC(c1ccc(F)c(C(=O)Nc2cc(F)c(F)c(F)c2)c1)N1CCOCC1 (stereo not drawn) [Compound 14, 5-(cyano(morpholino)methyl)-2-fluoro-N-(3,4,5-trifluorophenyl)-benzamide] | – |
| > 100 | none | 219 | 219 ± 25.2 | 219 | – | 3.68 | Competitive | CS(=O)(=O)N(c1cc(C(=O)Nc2cc(F)c(Cl)c(F)c2)c(Cl)cc1Cl)C1CCOCC1 [Compound 11, 2,4-dichloro-N-(4-chloro-3,5-difluorophenyl)-5-(N-(tetrahydro-2H-pyran-4-yl)-methylsulfonamido)-benzamide] | neither compound 10 nor compound 11 showed any LPAR1 inhibitory activity; also recorded: no LPAR1 inhibitory activity |
